From ChEMBL document CHEMBL3045292, “Synthesis and herbicidal activity of 2-(7-fluoro-3-oxo- 3,4-dihydro-2H-benzo[b][1,4]oxazin-6-yl)isoindoline-1,3-diones” (J Agric Food Chem, 2005)

Legend:
Digitaria sanguinalis [1] = assay: Herbicidal activity against crabgrass Digitaria sanguinalis(hairy crabgrass) assessed as weed growth inhibition at 75 g/ha pre-emergence treatment […]; format: functional; settings: read-out: GI
Procedure, shortened: (§1)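 Pot-grown plants in the greenhouse, in clay soil (pH 6.5, 1.6% organic matter, 37.3% clay, CEC 12.1 cmol/kg). Compound was made up as a 100 g/L emulsified concentrate (DMF, Tween-80), diluted in water and sprayed at 75 g ai/ha. Pre-emergence spraying was 24 h after sowing; post-emergence at two-leaf (dicots) or one-leaf (monocots) stage. Untreated and DMF controls. Percent growth inhibition scored visually 15 days post-treatment.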

Setaria viridis [2] = assay: Herbicidal activity against Setaria viridis (green foxtail) assessed as weed growth inhibition at 75 g/ha pre-emergence treatment […]; format: functional; settings: read-out: GI; procedure, shortened: as §1
Chenopodium album [3] = assay: Herbicidal activity against fat hen Chenopodium album assessed as weed growth inhibition at 75 g/ha pre-emergence treatment […]; format: functional; settings: read-out: GI; procedure, shortened: as §1
Chenopodium album [4] = assay: Herbicidal activity against fat hen Chenopodium album assessed as weed growth inhibition at 75 g/ha post-emergence treatment […]; format: functional; settings: read-out: GI; procedure, shortened: as §1
Amaranthus blitum [5] = assay: Herbicidal activity against Amaranthus blitum assessed as weed growth inhibition at 75 g/ha pre-emergence treatment […]; format: functional; settings: read-out: GI; procedure, shortened: as §1
Echinochloa crus-galli [6] = assay: Herbicidal activity against Echinochloa crus-galli (barnyard grass) (barnyard grass) assessed as weed growth inhibition at 75 g/ha pre-emergence treatment […]; format: functional; settings: read-out: GI; procedure, shortened: as §1
Setaria viridis [7] = assay: Herbicidal activity against Setaria viridis (green foxtail) assessed as weed growth inhibition at 75 g/ha post-emergence treatment […]; format: functional; settings: read-out: GI; procedure, shortened: as §1
Abutilon theophrasti [8] = assay: Herbicidal activity against Abutilon theophrasti (velvetleaf) assessed as weed growth inhibition at post-emergence treatment […]; format: functional, organism-based; procedure, shortened: as §1
Digitaria sanguinalis [9] = assay: Herbicidal activity against crabgrass Digitaria sanguinalis(hairy crabgrass) assessed as weed growth inhibition at post-emergence treatment […]; format: functional, organism-based; procedure, shortened: as §1
Echinochloa crus-galli [10] = assay: Herbicidal activity against Echinochloa crus-galli (barnyard grass) (barnyard grass) assessed as weed growth inhibition at 75 g/ha post-emergence treatment […]; format: functional; settings: read-out: GI; procedure, shortened: as §1
Digitaria sanguinalis [11] = assay: Herbicidal activity against crabgrass Digitaria sanguinalis(hairy crabgrass) assessed as weed growth inhibition at 75 g/ha post-emergence treatment […]; format: functional; settings: read-out: GI; procedure, shortened: as §1
Abutilon theophrasti [12] = assay: Herbicidal activity against Abutilon theophrasti (velvetleaf) assessed as weed growth inhibition at 75 g/ha post-emergence treatment […]; format: functional; settings: read-out: GI; procedure, shortened: as §1
Amaranthus blitum [13] = assay: Herbicidal activity against Amaranthus blitum assessed as weed growth inhibition at 75 g/ha post-emergence treatment […]; format: functional; settings: read-out: GI; procedure, shortened: as §1
Abutilon theophrasti [14] = assay: Herbicidal activity against Abutilon theophrasti (velvetleaf) assessed as weed growth inhibition at 75 g/ha pre-emergence treatment […]; format: functional; settings: read-out: GI; procedure, shortened: as §1

SMILES | inhibition of growth at 75 g/ha (Digitaria sanguinalis [1]) | inhibition of growth at 75 g/ha (Setaria viridis [2]) | inhibition of growth at 75 g/ha (Chenopodium album [3]) | inhibition of growth at 75 g/ha (Chenopodium album [4]) | inhibition of growth at 75 g/ha (Amaranthus blitum [5]) | inhibition of growth at 75 g/ha (Echinochloa crus-galli [6]) | inhibition of growth at 75 g/ha (Setaria viridis [7]) | IC50 (Abutilon theophrasti [8]) | IC50 (Digitaria sanguinalis [9]) | inhibition of growth at 75 g/ha (Echinochloa crus-galli [10]) | inhibition of growth at 75 g/ha (Digitaria sanguinalis [11]) | inhibition of growth at 75 g/ha (Abutilon theophrasti [12]) | inhibition of growth at 75 g/ha (Amaranthus blitum [13]) | inhibition of growth at 75 g/ha (Abutilon theophrasti [14])
C#CCN1C(=O)COc2cc(F)c(N3C(=O)c4cccc(F)c4C3=O)cc21 | > 80% | > 80% | > 80% | > 80% | > 80% | > 80% | > 80% | 23 g/ha | 20 g/ha | > 80% | > 80% | > 80% | > 80% | > 80%
C#CCN1C(=O)COc2cc(F)c(N3C(=O)c4cccc(C)c4C3=O)cc21 | < 50% | < 50% | < 50% | < 50% | < 50% | < 50% | < 50% | 87 g/ha | 63 g/ha | 50% | 50% | < 50% | < 50% | < 50%
C#CCN1C(=O)COc2cc(F)c(N3C(=O)c4cccc([N+](=O)[O-])c4C3=O)cc21 | < 50% | < 50% | < 50% | < 50% | < 50% | < 50% | < 50% | 300 g/ha | 210 g/ha | < 50% | < 50% | < 50% | < 50% | < 50%
CN1C(=O)COc2cc(F)c(N3C(=O)c4ccc(F)cc4C3=O)cc21 | < 50% | < 50% | < 50% | < 50% | < 50% | < 50% | < 50% | 161 g/ha | 172 g/ha | < 50% | < 50% | < 50% | < 50% | < 50%
CN1C(=O)COc2cc(F)c(N3C(=O)c4cccc(F)c4C3=O)cc21 | < 50% | < 50% | 50% | > 80% | 50% | < 50% | < 50% | 45 g/ha | > 1800 g/ha | < 50% | < 50% | > 80% | > 80% | 50%
C#CCN1C(=O)C(C)Oc2cc(F)c(N3C(=O)c4ccc(C)cc4C3=O)cc21 (configuration not stated) | < 50% | < 50% | > 80% | > 80% | > 80% | < 50% | < 50% | 18 g/ha | 393 g/ha | < 50% | < 50% | > 80% | > 80% | > 80%
C#CCN1C(=O)COc2cc(F)c(N3C(=O)c4ccc(C)cc4C3=O)cc21 | < 50% | < 50% | < 50% | > 80% | < 50% | < 50% | < 50% | 28 g/ha | 31 g/ha | 50% | > 80% | > 80% | > 80% | < 50%
C#CCN1C(=O)C(C)Oc2cc(F)c(N3C(=O)c4cccc(F)c4C3=O)cc21 (configuration not stated) | > 80% | > 80% | > 80% | > 80% | > 80% | > 80% | > 80% | 7.7 g/ha | 42 g/ha | > 80% | > 80% | > 80% | > 80% | > 80%
